Arr AP2 block: inhibitors of beta-arrestin/AP2 binding, primary screen, biochemical, GPCR trafficking, flow cytometry; beta-arrestin 1 C-terminal peptide binding to AP2 beta2-adaptin appendage (human); FITC-arrestin peptide / GST-AP2 beads; AP2 beta2 appendage carries R879A mutation; inhibition, % at 10 µM; 340,000 tested, 0.31% active;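 active means inhibition above a set limit, near 3 SD of compounds lacking own fluorescence, cut at about 54% in these data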;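 further: plate controls were DMSO wells for no effect and 5 µM unlabelled arrestin peptide for full effect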
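Material – GST-tagged AP2 beta2-adaptin appendage (R879A) on 4 µm glutathione beads · Probe or stimulus – fluorescein-tagged arrestin peptide at 50 nM final · Timing – 12 min plus 1 h, RT · Detection – bead flow cytometry, FITC channel · Read-out basis – inhibition as reduced fluorescein signal on beads, percent · Medium – PBS plus Tween 20 (0.05%) and BSA (0.1%)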
Hep lipid drop: inhibitors of hepatocyte lipid droplet formation, primary screen, imaging, high-throughput imaging, BODIPY stain | AML12 mouse hepatocytes, oleate lipid droplets | inhibition, % at 6.5 µM | 240,000 tested, 0.4% active | AID 1656, 2009;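 active means lipid droplet intensity inhibited by at least 50%, with more than 500 cells counted; inconclusive means wells with under 300 cells, treated as cytotoxic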
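Assay system: AML12 hepatocytes (mouse) / Also added: 100 µM oleic acid challenge / Times: overnight treatment with compound plus oleate / Detection: high-content imaging of BODIPY-stained droplets and DAPI nuclei / Evaluation: % inhibition of lipid droplet signal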
Fh CTSL1 inh: Fasciola hepatica cathepsin L1 inhibitors, primary screen, counter-screen for PFM18AAP inhibitor project, biochemical, QFRET, fluorogenic peptide substrate; recombinant F. hepatica cathepsin L1, Z-Leu-Arg-MCA fluorescence; inhibition, % at 5.96 µM; 300,000 tested, 0.49% active; AID 1906, 2009;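 active means inhibition above the mean of all tested compounds plus 3 SD, set per screening campaign, cut at about 17% in these data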;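 further: 0% = plate median of test compound wells and 100% = 1 µM Z-Phe-Ala-diazomethylketone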
pCIP destab: p/CIP-EGFP fusion destabilizers, primary screen, fluorescence, F442A cells; Q05BA5; 16 h; decrease of EGFP signal, % at 10 µM; 290,000 tested, 0.01% active;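 active means EGFP signal decrease of at least 30% at 10 µM or well 3 SD below plate mean, unless failing retest; inactive means the rest, including hits failing retest or dose response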
The depositor's hits bear a star; ? = inconclusive; · = no result shown. A selection: hits, their analogues and other compounds. The true share with any hit is near 1%.

SMILES	Arr AP2 block	Hep lipid drop	Fh CTSL1 inh	pCIP destab
Cc1cc(C)c(NC(=O)CCCCCNC2CCCCC2)c(C)c1	-0.5	15.2	·	-8.0
CN(C(=O)CSc1ncnc2scc(-c3ccccc3)c12)C1CCS(=O)(=O)C1 (stereo not drawn)	43.3	-9.2	17.4*	-7.8
S=C(NCCNCc1ccccc1)NC1CCCCC1	·	-1.6	19.0*	-11.2
COc1ccc2nc3c(c(-c4ccccc4)c2c1)CCC3	-1.3	-2.5	0.6	-3.5
O=C(O)c1ccc(NC2=C(n3nnc4ccccc43)C(=O)c3ccccc3C2=O)cc1	27.1	26.6	33.7*	-2.6
Cc1[nH]c2ccccc2c1SCC(=O)NC1CCCCC1	-16.5	-8.1	23.3*	-11.7
Cc1ccccc1N=C1N=C(N)c2ccccc21	0.8	31.2	-2.5	-6.5
O=C1C=C(Nc2cccc3cccnc23)c2ccccc2C1=O	5.0	?	19.9*	-14.4
N/C(=N\OS(=O)(=O)c1ccc(Cl)cc1)c1ccncc1	-1.0	5.2	24.2*	8.8
CC(NC(=O)Cn1nc(C(F)(F)F)c2c1CCC2)c1ccccc1 (stereo not drawn)	-1.6	-3.8	16.9*	-15.7
CC1(C)CC(NC(=O)c2ccncc2)CC(C)(C)N1O	1.6	-13.3	3.0	5.2
CCCCN(C)C(=O)c1nc2ccccn2c1CN(C)Cc1csc(C)n1	1.6	2.8	-1.0	-0.3
CCc1ccc(S(=O)(=O)/N=C2\C=C(Nc3ccc(C(=O)O)cc3)C(=O)c3ccccc32)cc1	12.3	·	79.1*	-21.5
NS(=O)(=O)c1ccc2ccccc2c1	7.7	-18.5	-0.8	-1.2
COc1ccc(-c2nc(CS(=O)CC(=O)NC3CCCC3)c(C)o2)cc1OC (stereo not drawn)	32.4	5.4	7.8	2.7
C[C@H]1CCC(=O)N([C@H](CN=[N+]=[N-])Cc2ccccc2)CC1	20.8	-22.9	4.5	0.7
O=C(NC(=S)Nc1cccc2[nH]ncc12)c1ccccc1	-3.7	1.8	-0.2	-7.9
O=C(NC(O)C(=O)c1ccccc1)c1ccc(F)cc1 (stereo not drawn)	-7.1	-15.4	18.3*	-7.2
O=C1CN(c2nc(-c3cccs3)nc3sc4c(c23)CCCC4)CCN1	-19.5	-19.8	5.9	0.2
COC(=O)c1ccc(NC(=O)c2ccc(OC(C)=O)c(OC)c2)cc1	19.0	-1.1	-1.7	-10.4
COC(=O)C(C(=O)OC)c1ccc(-n2cccc2)cc1	55.9*	15.7	-0.5	-5.8
Cc1ccc(NC(=O)c2ccc(NS(=O)(=O)c3cccc4cccnc34)cc2)cc1	-12.9	-0.1	-1.6	0.6
CCOc1ccc(Nc2nc(N)nc(CSC(=S)N3CCOCC3)n2)cc1	-0.9	2.5	17.9*	7.6
COc1cc(OC)cc(C(=O)NCC(=O)OCC(=O)c2cc(OC)ccc2OC)c1	6.9	21.6	-17.9	-10.5
COc1ccccc1C(=O)NCCC(=O)N1CCN(C(=O)c2ccco2)CC1	-6.9	·	·	·
SMILES	Arr AP2 block	Hep lipid drop	Fh CTSL1 inh	pCIP destab
Cc1ccccc1Nc1cc2ccccc2c(=O)[nH]1	8.0	-0.8	82.6*	-22.6
CCOc1ccccc1NC(=O)c1oc2ccccc2c1NC(=O)C1CCCO1 (stereo not drawn)	-12.8	3.2	18.1*	1.5
Cc1nn(-c2ccccc2)c(N2CCCC2)c1/C=N/Nc1ccc(S(=O)(=O)Nc2ccccc2)cc1[N+](=O)[O-]	1.2	82.2*	4.6	-7.8
CN(C)c1ccc(/C=N/NC(N)=S)cc1[N+](=O)[O-]	14.5	15.8	18.7*	-2.0
CN(C(=O)c1cccc(NC(=O)c2cccs2)c1)c1ccccc1	4.7	-20.1	-1.7	-13.8
Cc1ccc(OCc2nnc(SCC(=O)CC(=O)Nc3ccccc3)o2)cc1	-2.8	·	24.7*	5.7
Cc1cc(C)cc(NC(=S)N(Cc2ccc(Cl)cc2)Cc2ccc(C(=O)O)cc2)c1	-6.3	5.5	3.1	6.8
O=C(NCCN1CCOCC1)/C(=C\c1ccccc1Cl)NC(=O)c1ccccc1	4.1	-3.4	18.8*	-14.4
Cc1noc(C)c1COC(=O)CCN1c2ccccc2Sc2ccccc21	-8.0	·	1.4	-14.3
CCCCN(CCCC)CCn1cnc2c([nH]c3ccc(OC)cc32)c1=O	0.2	-43.3	106.7*	-17.0
O=C(COc1ccccc1Cc1ccccc1)NCCCN1CCOCC1	-5.2	-6.0	19.8*	-5.3
COc1ccccc1NC(=S)NCCc1ccc(S(N)(=O)=O)cc1	3.6	5.0	-8.3	-15.3
CC(C)CC(c1nnnn1CC1CCCO1)N1CCN(C2CCCC2)CC1 (stereo not drawn)	3.8	-18.6	·	6.7
O=C(CNC(=O)C1CCCCC1)OCC(=O)c1ccc(Cl)s1	8.5	-6.7	18.2*	2.7
COc1ccc(OC)c(CNC(=O)CCNC(=O)Cn2ccc3ccccc3c2=O)c1	3.1	·	-3.0	-7.2
O=c1[nH]c(Nc2ccc(F)cc2)cc2ccccc12	1.1	-1.9	58.4*	2.6
O=C(COC(=O)c1ccc([N+](=O)[O-])s1)Nc1ncc(C(F)(F)F)cc1Cl	0.6	-2.3	34.0*	-6.0
COc1ccc(CN2C(=O)CCCc3ccccc32)cc1	6.5	1.4	1.0	-10.8
O=C(/C=C/c1ccccc1)N1CCC[C@H]1CO	4.2	-1.5	-3.2	7.1
O=C(N/N=C\c1cccc([N+](=O)[O-])c1O)C1COc2ccccc2O1 (stereo not drawn)	35.9	20.4	0.3	-5.2
Cc1cccn2c(=O)c(/C=C(\C#N)C(=O)NC3CCS(=O)(=O)C3)c(N3CCC(C)CC3)nc12 (stereo not drawn)	-4.2	27.0	16.9*	2.8
FC(F)(F)c1ccc2c(c1)NCC1CCCN21 (stereo not drawn)	-5.0	-5.1	21.6*	-16.8
COc1ccc(CN=C(C)c2c(C(F)(F)F)[nH]n(-c3nc4ccccc4s3)c2=O)cc1	17.0	17.9	17.7*	-10.2
O=C1C=C(Nc2ccccc2)c2ccccc2C1=O	6.5	-11.2	·	-2.3
Cc1cnc(C(=O)OCC(=O)N(CC(C)C)C2CCS(=O)(=O)C2)cn1 (stereo not drawn)	-22.8	·	·	·
SMILES	Arr AP2 block	Hep lipid drop	Fh CTSL1 inh	pCIP destab
CCC(=O)Nc1c(-c2ccc(C)cc2)c(=O)c2ccccc2n1C	2.3	-2.9	·	-8.6
O=C(O)/C=C/S(=O)(=O)c1ccc2ccccc2c1	22.8	-5.9	53.9*	8.7
O=C(COC(=O)CNC(=O)C1CCCCC1)Nc1ccc(Cl)cn1	-4.5	·	28.7*	·
O=C(Nc1ccc(S(=O)(=O)N2CCCC2)cc1)c1cccs1	3.9	-15.0	-1.7	-11.9
CSc1nc2ccsc2c(=O)n1-c1ccccc1	-0.2	-4.0	18.0*	8.8
CC(C)[C@H](NC(=O)c1ccc(Cl)cc1)C(=O)OCC(=O)N1CCN(c2ccccc2)CC1	22.4	·	·	·
S=c1nc2ccccc2c2nc(-c3ccccc3Br)[nH]n12	-24.9	-28.1	2.0	3.3
O=C(CSc1nnnn1-c1ccccc1)CC(=O)Nc1ccc(Cl)cc1	12.6	·	23.7*	-5.1

Screens deposited in PubChem BioAssay by several laboratories.
